The source made the active and inactive calls. No cut-off for these calls is given here.
What was measured:
[1] = Half life in human liver microsomes; format: ADME, Microsome
[2] = target: T1, Tankyrase 1/2 (Homo sapiens, UniProt Q9H2K2+O95271); test: Inhibition of TNKS1/2 in HEK293 cells assessed as inhibition of Wnt/beta-catenin pathway after 24 hrs by luciferase reporter gene assay; format: cell-based
T1 sequence (Q9H2K2 whole entry): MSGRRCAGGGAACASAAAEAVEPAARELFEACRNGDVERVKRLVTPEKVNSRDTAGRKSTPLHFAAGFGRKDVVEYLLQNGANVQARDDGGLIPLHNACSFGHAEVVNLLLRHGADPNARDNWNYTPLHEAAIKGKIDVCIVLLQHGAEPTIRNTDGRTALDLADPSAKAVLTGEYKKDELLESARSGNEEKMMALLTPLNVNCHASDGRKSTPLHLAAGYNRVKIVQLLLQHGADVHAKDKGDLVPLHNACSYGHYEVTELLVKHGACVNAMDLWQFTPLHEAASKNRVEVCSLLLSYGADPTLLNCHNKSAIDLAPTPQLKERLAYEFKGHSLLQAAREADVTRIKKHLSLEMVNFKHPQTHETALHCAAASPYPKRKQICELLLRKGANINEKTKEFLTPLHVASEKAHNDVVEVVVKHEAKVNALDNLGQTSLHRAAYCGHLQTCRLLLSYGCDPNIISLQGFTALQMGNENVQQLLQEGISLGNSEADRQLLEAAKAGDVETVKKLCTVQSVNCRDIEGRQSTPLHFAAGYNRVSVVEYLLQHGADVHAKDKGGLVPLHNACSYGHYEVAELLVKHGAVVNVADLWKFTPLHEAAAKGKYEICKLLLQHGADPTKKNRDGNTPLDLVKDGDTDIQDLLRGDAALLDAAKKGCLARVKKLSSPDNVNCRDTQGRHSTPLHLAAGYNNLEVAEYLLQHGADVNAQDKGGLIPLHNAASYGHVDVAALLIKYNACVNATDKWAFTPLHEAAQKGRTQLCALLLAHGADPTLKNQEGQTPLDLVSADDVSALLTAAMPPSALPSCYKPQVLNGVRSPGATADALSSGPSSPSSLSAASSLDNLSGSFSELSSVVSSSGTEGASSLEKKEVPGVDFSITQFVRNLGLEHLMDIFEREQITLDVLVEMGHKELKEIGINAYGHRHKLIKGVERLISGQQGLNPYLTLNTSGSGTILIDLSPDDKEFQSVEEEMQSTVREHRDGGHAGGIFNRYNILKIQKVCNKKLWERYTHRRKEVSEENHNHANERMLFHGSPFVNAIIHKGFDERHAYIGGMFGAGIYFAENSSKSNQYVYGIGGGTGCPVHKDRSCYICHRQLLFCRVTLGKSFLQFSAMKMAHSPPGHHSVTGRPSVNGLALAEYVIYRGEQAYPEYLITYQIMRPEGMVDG
T1 sequence (O95271 whole entry): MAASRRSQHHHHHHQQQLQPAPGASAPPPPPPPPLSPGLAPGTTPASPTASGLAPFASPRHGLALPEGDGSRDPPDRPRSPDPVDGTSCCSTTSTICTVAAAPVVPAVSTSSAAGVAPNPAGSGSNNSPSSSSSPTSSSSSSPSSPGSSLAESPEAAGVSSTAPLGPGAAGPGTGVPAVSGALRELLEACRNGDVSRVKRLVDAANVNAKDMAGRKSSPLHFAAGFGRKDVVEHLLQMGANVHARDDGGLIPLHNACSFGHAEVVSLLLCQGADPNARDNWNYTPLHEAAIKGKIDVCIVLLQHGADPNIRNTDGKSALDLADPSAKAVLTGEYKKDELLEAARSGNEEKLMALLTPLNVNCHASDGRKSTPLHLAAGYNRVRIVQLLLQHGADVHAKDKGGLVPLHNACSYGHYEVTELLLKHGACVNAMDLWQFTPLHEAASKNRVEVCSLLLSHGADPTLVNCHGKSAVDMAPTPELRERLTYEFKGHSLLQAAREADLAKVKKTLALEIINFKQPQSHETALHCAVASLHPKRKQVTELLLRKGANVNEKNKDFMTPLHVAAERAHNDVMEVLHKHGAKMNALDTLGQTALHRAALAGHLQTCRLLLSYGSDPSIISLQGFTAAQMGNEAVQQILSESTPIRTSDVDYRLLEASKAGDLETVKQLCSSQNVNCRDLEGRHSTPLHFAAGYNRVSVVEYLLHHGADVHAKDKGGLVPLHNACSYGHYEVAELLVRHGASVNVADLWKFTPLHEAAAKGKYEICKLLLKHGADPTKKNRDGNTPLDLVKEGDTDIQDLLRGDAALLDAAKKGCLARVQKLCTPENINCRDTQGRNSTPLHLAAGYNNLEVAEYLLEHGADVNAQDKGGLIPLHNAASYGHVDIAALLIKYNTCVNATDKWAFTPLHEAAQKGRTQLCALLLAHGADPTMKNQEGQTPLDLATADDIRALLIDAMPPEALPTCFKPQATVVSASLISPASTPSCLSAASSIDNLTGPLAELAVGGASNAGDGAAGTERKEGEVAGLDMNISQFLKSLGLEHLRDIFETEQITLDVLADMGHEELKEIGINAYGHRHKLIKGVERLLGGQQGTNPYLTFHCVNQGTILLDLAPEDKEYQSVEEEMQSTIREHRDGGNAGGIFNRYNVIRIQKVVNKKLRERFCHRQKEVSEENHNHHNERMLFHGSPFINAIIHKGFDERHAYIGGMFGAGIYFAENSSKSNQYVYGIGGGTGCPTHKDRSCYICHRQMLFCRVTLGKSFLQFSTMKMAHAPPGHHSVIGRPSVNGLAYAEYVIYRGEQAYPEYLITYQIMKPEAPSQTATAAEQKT

[3] = target: T2, Poly [ADP-ribose] polymerase tankyrase-2 (Homo sapiens, UniProt Q9H2K2); test: Inhibition of TNKS2 (unknown origin) by NAD+-dependent autopoly(ADP ribosyl)lation assay
T2 sequence (Q9H2K2 whole entry): T1 sequence (Q9H2K2 whole entry)

[4] = target: Tankyrase 1/2 (Homo sapiens) (UniProt Q9H2K2+O95271); test: Inhibition of TNKS1/2 in HEK293 cells assessed as inhibition of Wnt/[…] pathway at 10 uM after 24 hrs by luciferase reporter gene assay; format: cell-based
Outline: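 ST-Luc/Ren HEK293 cells (stable SuperTOP-Flash, 7× TCF sites) were seeded at 40,000 per well on poly-L-lysine. After 24 h, cells got compound for 24 h in 50% Wnt3a-conditioned medium from L Wnt3a cells. Lysates were read for firefly and Renilla luciferase by dual-luciferase luminescence.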

`COc1cc(-c2nnc(/C=C/c3nnc(-c4ccc(S(C)(=O)=O)cn4)n3-c3ccccc3Cl)o2)ccn1` gave a half-life [1] of 37 min.
Compound `Oc1cc(-c2nnc(/C=C/c3nnc(-c4ccc(F)cc4)n3-c3ccccc3Cl)o2)ccn1` has a half-life [1] of 128 min.
Work on `Cc1ccc(-c2nnc(CCc3nnc(-c4ccncc4)n3-c3ccccc3Cl)o2)cc1` yielded a half-life [1] of 7 min.
In the case of `COc1ccc(-n2c(NCc3nc(-c4ccc(C)cc4)no3)nnc2-c2ccncc2)cc1`, the half-life [1] is reported as 6.5 min, the IC50 [2] is reported as > 10 µM and the IC50 [3] is reported as > 10 µM.
In the case of `COc1ccc(-n2c(OCc3nc(-c4ccc(C)cc4)no3)nnc2-c2ccncc2)cc1`, the IC50 [2] is reported as > 10 µM and the IC50 [3] is reported as > 10 µM.
In the case of `Cc1nnc(SCc2nnc(-c3ccc(Cl)cc3)o2)n1-c1ccccc1Cl`, the IC50 [2] is reported as 4.5 µM.
For `Cc1cc2nc(CSc3nnc(-c4ccncc4)n3-c3ccccc3Cl)cc(=O)n2cc1C`, the half-life [1] was 7 min.
`COc1ccc(-n2c(SCc3nc(-c4ccc(C)cc4)no3)nnc2-c2ccncc2)cc1` gave a half-life [1] of 3 min, an IC50 [2] of 1.01 µM and an IC50 [3] of 0.46 µM.
With `Cc1ccc(-c2noc(CSc3ncc(-c4ccncc4)n3-c3ccccc3C)n2)cc1` the IC50 [2] was > 10 µM.
Compound `CS(=O)(=O)c1ccc(-c2nnc(SCc3nnc(-c4ccc(Cl)cc4)o3)n2-c2ccccc2Cl)nc1` has a half-life [1] of 4 min.
With `N#Cc1ccc(-c2nnc(CSc3nnc(-c4ccncc4)n3-c3ccccc3Cl)o2)cc1` the half-life [1] was 2.4 min.
With `N#Cc1ccc(-c2nnc(CSc3nnc(-c4ccncc4)n3-c3ccncc3Cl)o2)cc1` the inhibition [4] was “inactive”.
With `NCCCOCCCOc1cccc(-c2noc(CSc3nnc(-c4ccncc4)n3-c3ccccc3Cl)n2)c1` the IC50 [2] was 3.92 µM.
